Test results taken from ChEMBL document CHEMBL1145749, “Inhibition of human immunodeficiency virus reverse transcriptase by synadenol triphosphate and its E-isomer” (J Med Chem, 2003).
The source made the active and inactive calls. The calls are words filed in the database; no cut-off is given here.

How the values were obtained:
[1] = system: Nc1ncnc2c1ncn2[C@H]1C[C@H](O)[C@@H](COP(=O)(O)OP(=O)(O)OP(=O)(O)O)O1; assay: Substrate Activity against HIV-1 reverse transcriptase (RT M184I)
Procedure, shortened: (§1)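 Purified recombinant HIV-1 RT M184V or M184I was assayed on MS2 RNA/22A primer at 37 °C (pH 7.8 Tris, 6 mM MgCl2, 150 mM KCl, 0.01% Triton X-100) with [3H]dATP as the only nucleotide substrate. Aliquots were taken 4–5 times onto DE81 filters and counted by scintillation. Km was taken from the Lineweaver–Burk plot without inhibitor.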

[2] = system: Human immunodeficiency virus 1; assay: Antiviral selectivity against HIV-1 virus; Significant activity; type: functional, organism-based
[3] = Ratio of inhibitory activity of compound to that of substrate activity of dATP against RT M184V enzyme was determined
Procedure, shortened: (§2)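 Recombinant HIV-1 RT (wild-type, M184V or M184I) was expressed in E. coli JM109 with 1 mM IPTG for 5 h, then purified on Q and SP columns to >90% purity. Assay used MS2 RNA/22A DNA primer in 50 mM Tris-HCl pH 7.8, 6 mM MgCl2, 150 mM KCl and 0.01% Triton X-100. Synthesis was distributive, with [3H]dATP as the only nucleotide, at 37 °C. Timed aliquots were spotted on DE81 and counted by scintillation. Ki came from the abscissa intercept of the Lineweaver–Burk replot. Ratio was Ki over dATP Km.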

[4] = Ratio of inhibitory activity of compound to that of substrate activity of dATP against RT M184I enzyme was determined; procedure, shortened: as §2
[5] = Ratio of inhibitory activity of compound to that of substrate activity of dATP against RT wt enzyme was determined; procedure, shortened: as §2
[6] = system: Nc1ncnc2c1ncn2[C@H]1C[C@H](O)[C@@H](COP(=O)(O)OP(=O)(O)OP(=O)(O)O)O1; assay: Substrate Activity against HIV-1 reverse transcriptase (RT M184V); procedure, shortened: as §1
Human betaherpesvirus 5 [7] = assay: Antiviral selectivity against HCMV virus; exhibited wide range selectivity; type: functional, organism-based
[8] = system: Human immunodeficiency virus 1; assay: Antiviral selectivity against HIV-1 virus; exhibited wide range selectivity; type: functional, organism-based
Human alphaherpesvirus 3 [9] = assay: Antiviral selectivity against varicella zoster virus; exhibited wide range selectivity; type: functional, organism-based
Human gammaherpesvirus 4 [10] = assay: Antiviral selectivity against EB virus; exhibited wide range selectivity; type: functional, organism-based
Human betaherpesvirus 5 [11] = assay: Antiviral selectivity against HCMV virus; Inactive; type: functional, organism-based
[12] = system: Human immunodeficiency virus 1; assay: Antiviral selectivity against HIV-1 virus; Inactive; type: functional, organism-based
Human gammaherpesvirus 4 [13] = assay: Antiviral selectivity against […]; Inactive; type: functional, organism-based
Human alphaherpesvirus 3 [14] = assay: Antiviral selectivity against varicella zoster virus; Inactive; type: functional, organism-based

Work on “Human immunodeficiency virus type 1 reverse transcriptase (Human immunodeficiency virus 1), Q72547 M184I” yielded a Km [1] of 0.38 µM.

In the case of COC(=O)C(C)NP(=O)(OCC1C/C1=C\n1cnc2c(N)ncnc21)Oc1ccccc1 (stereo not given), the Anti-HIV activity [2] was “Significant activity”.

Nc1ncnc2c1ncn2/C=C1/CC1COP(=O)(O)OP(=O)(O)OP(=O)(O)O (stereo not given) gave a Ki/Km [3] of 4.5, a Ki/Km [4] of 6.3 and a Ki/Km [5] of 0.8.

With “Human immunodeficiency virus type 1 reverse transcriptase (Human immunodeficiency virus 1), Q72547 M184V” the Km [6] was 0.38 µM.

In the case of Nc1ncnc2c1ncn2/C=C1/CC1CO (stereo not given), the Antiviral selectivity (Human betaherpesvirus 5 [7]) was “exhibited wide range selectivity”, the Antiviral selectivity [8] was “exhibited wide range selectivity” and the Antiviral selectivity (Human alphaherpesvirus 3 [9]) was “exhibited wide range selectivity”. The Antiviral selectivity (Human gammaherpesvirus 4 [10]) was “exhibited wide range selectivity”.

Nc1ncnc2c1ncn2[C@H]1CC[C@@H](COP(=O)(O)OP(=O)(O)OP(=O)(O)O)O1 gave a Ki/Km [3] of 1.3, a Ki/Km [4] of 3.2 and a Ki/Km [5] of 1.2.

With Nc1ncnc2c1ncn2/C=C1\CC1CO (stereo not given) the IA (Human betaherpesvirus 5 [11]) was “inactive”, the IA [12] was “inactive” and the IA (Human gammaherpesvirus 4 [13]) was “inactive”. The IA (Human alphaherpesvirus 3 [14]) was “inactive”.

Molecule Nc1ncnc2c1ncn2/C=C1\CC1COP(=O)(O)OP(=O)(O)OP(=O)(O)O (stereo not given) has a Ki/Km [3] of 137, a Ki/Km [4] of 187 and a Ki/Km [5] of 25.
